Test results from ChEMBL document CHEMBL6134796, “Development and Evaluation of Indole-Based Phospholipase D Inhibitors for Lung Cancer Immunotherapy” (J Med Chem, 2025).
Calls of active or inactive are those of the source. The rule behind the calls is not given here.

Assays:
[1] = system: Lewis lung carcinoma cell line; assay: Antitumor activity against mouse Lewis lung carcinoma cell line allografted in […] male C57BL/6 mouse model assessed as reduction in cell proliferation at 10 mg/kg, po measured every other day for 3 weeks; format: functional, organism-based
[2] = system: Lewis lung carcinoma cell line; assay: Antitumor activity against mouse Lewis lung carcinoma cell line allografted in […] male C57BL/6 mouse model assessed as suppression of tumor formation at 10 mg/kg, po measured every other day for 3 weeks; format: functional, organism-based
HCT-116 = assay: Cytotoxicity against human HCT-116 cells assessed as inhibition of cell growth incubated for 48 hrs by WST-1 assay; format: functional, cell-based; details: HCT-116, 48 h
A549 [3] = assay: Inhibition of colony formation in human A549 cells incubated for 48 hrs by crystal violet staining based analysis; format: functional, cell-based
In short: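 A549 cells seeded at 500 to 1,000 per well; compound added 48 h after seeding, then 48 h further incubation; medium changed every 3 days, kept 10 days total; fixed in 4% PFA 20 min, crystal violet 30 min; colonies counted by image analysis.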

[4] = system: Lewis lung carcinoma cell line; assay: Antitumor activity against mouse Lewis lung carcinoma cell line allografted in male C57BL/6 mouse model assessed as recovery of spleen weight at 10 mg/kg, po measured every other day for 3 weeks; format: functional, organism-based
In short: (§1)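 Syngeneic model: 6-week-old male C57BL/6 mice given 3 × 10^5 LLC cells in 50 μL PBS subcutaneously in the flank. At day 7, mice were randomized to vehicle PO daily or 10 mg/kg PO every other day for 3 weeks. Caliper volume was taken every 2 days as ([…])/2, with tumor weight at end. Spleen size and weight were recorded. Ki67 and cleaved caspase-3 were scored by IHC (DAB, hematoxylin).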

[5] = target: T1, Phospholipase D1 (Mus musculus) (UniProt Q9Z280); assay: In vivo inhibition of PLD1 in male C57BL/6 mouse allografted with mouse Lewis lung carcinoma cell line assessed as reduction in CD47 expression at 10 mg/kg, po by immunofluorescence analysis; format: functional, organism-based
T1 sequence (whole entry): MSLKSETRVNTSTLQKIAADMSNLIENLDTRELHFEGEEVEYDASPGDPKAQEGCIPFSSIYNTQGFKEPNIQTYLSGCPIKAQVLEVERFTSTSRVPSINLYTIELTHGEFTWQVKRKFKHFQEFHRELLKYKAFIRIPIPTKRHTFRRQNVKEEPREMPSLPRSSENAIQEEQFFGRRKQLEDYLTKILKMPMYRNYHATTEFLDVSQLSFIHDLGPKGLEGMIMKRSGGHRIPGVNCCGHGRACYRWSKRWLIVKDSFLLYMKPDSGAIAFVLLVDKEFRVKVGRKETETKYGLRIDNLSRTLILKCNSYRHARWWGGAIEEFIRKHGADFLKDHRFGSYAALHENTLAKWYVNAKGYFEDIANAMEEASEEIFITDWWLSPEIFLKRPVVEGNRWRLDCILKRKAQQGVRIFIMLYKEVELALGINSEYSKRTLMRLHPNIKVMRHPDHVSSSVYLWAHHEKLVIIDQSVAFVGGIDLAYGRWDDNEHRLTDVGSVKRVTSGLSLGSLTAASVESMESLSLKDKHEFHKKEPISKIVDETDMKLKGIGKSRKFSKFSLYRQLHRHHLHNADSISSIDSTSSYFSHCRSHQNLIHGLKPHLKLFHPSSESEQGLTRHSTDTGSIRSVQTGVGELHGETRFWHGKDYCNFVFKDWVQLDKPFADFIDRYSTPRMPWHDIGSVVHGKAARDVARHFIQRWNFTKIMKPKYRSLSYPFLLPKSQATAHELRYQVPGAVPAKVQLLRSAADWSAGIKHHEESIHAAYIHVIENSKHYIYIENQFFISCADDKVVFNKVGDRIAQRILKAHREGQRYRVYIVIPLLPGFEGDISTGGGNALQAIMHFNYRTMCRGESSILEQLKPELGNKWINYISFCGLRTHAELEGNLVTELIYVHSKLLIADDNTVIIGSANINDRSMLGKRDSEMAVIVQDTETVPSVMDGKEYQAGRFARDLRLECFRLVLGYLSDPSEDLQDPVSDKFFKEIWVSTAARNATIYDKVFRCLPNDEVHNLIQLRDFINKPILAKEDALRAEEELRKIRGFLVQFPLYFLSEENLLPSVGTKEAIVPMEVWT

A549 [6] = assay: Downregulation of PD-L1 expression in human A549 cells by flow cytometry analysis; format: functional, cell-based
In short: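 A549 cells treated with compound. Surface "don't eat-me" and "eat-me" markers measured by flow cytometry.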

[7] = target: T1, Phospholipase D1 (Mus musculus); assay: In vivo inhibition of PLD1 in male C57BL/6 mouse allografted with mouse Lewis lung carcinoma cell line assessed as reduction in PD-L1 expression at 10 mg/kg, po by immunofluorescence analysis; format: functional, organism-based
A549 [8] = assay: Induction of apoptosis in human A549 cells increase in caspase-3 level; format: functional, cell-based
In short: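 Cells plated at about 40% density and treated at 10 μM for 48 h, with Ac-DEVD-CHO as the caspase-3 inhibitor control. Incubated with 1 μM NucView 488 caspase-3 substrate in PBS for 30 min at room temperature. Stained with 1 μM Hoechst 33342 and fluorescence quantified on a plate reader.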

[9] = system: Lewis lung carcinoma cell line; assay: Antitumor activity against mouse Lewis lung carcinoma cell line allografted in male C57BL/6 mouse model assessed as recovery of spleen size at 10 mg/kg, po measured every other day for 3 weeks; format: functional, organism-based; in short: as §1
A549 [10] = assay: Induction of apoptosis in human A549 cells measured up to 48 hrs in presence of gemcitabine by Annexin V-FITC and PI staining based flow cytometry analysis; format: functional, cell-based
In short: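 A549 cells given compound, gemcitabine, or both. Apoptosis assessed by PI staining, annexin V flow cytometry, cleaved PARP immunoblot, and caspase-3 activity. For caspase-3: drugs at 10 μM for 48 h, then 1 μM NucView 488 substrate for 30 min, with 1 μM Hoechst 33342, read by plate fluorescence.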

Mus musculus = assay: In vivo inhibition of KRAS activation in male C57BL/6 mouse allografted with mouse Lewis lung carcinoma cell line assessed as decrease in ERK phosphorylation at 10 mg/kg, po; format: functional, organism-based
A549 [11] = assay: Inhibition of PLD1 F614A mutant (unknown origin) overexpressed in human A549 cells; format: cell-based
In short: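 A549 cells transfected with wild-type PLD1, PLD1 mutants (L425A, F614A, F789A) or PLD2, then compound-treated. PLD activity measured as [3H]phosphatidylbutanol formed in the presence of 1-butanol after [3H]myristic acid labeling, expressed as % of total lipid cpm. At least three independent experiments.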

[12] = Inhibition of PLD in human A549 cells measured after 1 hr by amplex red phospholipase D assay; format: cell-based
[13] = system: Lewis lung carcinoma cell line; assay: Antitumor activity against mouse Lewis lung carcinoma cell line allografted in […] male C57BL/6 mouse model assessed as increase in cell apoptosis at 10 mg/kg, po measured every other day for 3 weeks; format: functional, organism-based
Calu-6 = assay: Cytotoxicity against human Calu-6 cells assessed as inhibition of cell growth incubated for 48 hrs by WST-1 assay; format: functional, cell-based; details: Calu-6, 48 h
A549 [14] = assay: Induction of apoptosis in human A549 cells by annexin V and PI staining based flow cytometry analysis; format: functional, cell-based

**Q.** Which Activity [1] does the source give for `O=C(CCc1c[nH]c2ccccc12)Nc1cc(C(F)(F)F)cc(C(F)(F)F)c1` here?
**A.** The Activity was “Active”.

**Q.** And the Activity [2]?
**A.** Its Activity is “Active”.

**Q.** And the IC50 (HCT-116)?
**A.** The IC50 was 29 µM.

**Q.** And the inhibition (A549 [3])?
**A.** Its inhibition is “Active”.

**Q.** What about the Activity [4] of the same compound?
**A.** The Activity was “Active”.

**Q.** And the inhibition [5]?
**A.** Its inhibition is “Active”.

**Q.** What about the Activity (A549 [6]) of the same compound?
**A.** The Activity was “Active”.

**Q.** What about the inhibition [7] of the same compound?
**A.** Its inhibition is “Active”.

**Q.** And the Activity (A549 [8])?
**A.** The Activity was “Active”.

**Q.** And the Activity [9]?
**A.** The Activity was “Active”.

**Q.** And the Activity (A549 [10])?
**A.** The Activity was “Active”.

**Q.** What about the inhibition (Mus musculus) of the same compound?
**A.** Its inhibition is “Active”.

**Q.** What about the inhibition (A549 [11]) of the same compound?
**A.** The inhibition was “inactive”.

**Q.** And the IC50 [12]?
**A.** Its IC50 is 1.97 µM.

**Q.** What about the Activity [13] of the same compound?
**A.** The Activity was “Active”.

**Q.** And the IC50 (Calu-6)?
**A.** The IC50 was 19 µM.

**Q.** What about the Activity (A549 [14]) of the same compound?
**A.** Its Activity is “Active”.
